Activity calls are given as the source filed them.
How the values were obtained:
Format in all cases: functional, cell-based
CCRF-CEM = experiment: Antiproliferative activity against human CCRF-CEM cells at 10 uM incubated for 48 hrs by sulforhodamine B assay
In short: (§1)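 Run by the NCI Developmental Therapeutics Program (Division of Cancer Treatment and Diagnosis) as part of the NCI60 human tumour cell line panel screen. Each compound was tested at a single dose of 10 μM. Results are reported as one-dose mean graphs.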

HL-60(TB) = experiment: Antiproliferative activity against human HL-60(TB) cells at 10 uM incubated for 48 hrs by sulforhodamine B assay
In short: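 Tested within the NCI60 cancer cell line panel screen run by the Developmental Therapeutics Program (Division of Cancer Treatment and Diagnosis, National Cancer Institute). Each stereoisomer was given at a single dose of 10 μM. Results are reported as one-dose mean graphs.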

K562 = experiment: Antiproliferative activity against human K562 cells at 10 uM incubated for 48 hrs by sulforhodamine B assay; in short: as §1
MOLT-4 = experiment: Antiproliferative activity against human MOLT4 cells at 10 uM incubated for 48 hrs by sulforhodamine B assay; in short: as §1
RPMI-8226 = experiment: Antiproliferative activity against human RPMI8226 cells at 10 uM incubated for 48 hrs by sulforhodamine B assay; in short: as §1
SR = experiment: Antiproliferative activity against human SR cells at 10 uM incubated for 48 hrs by sulforhodamine B assay
In short: (§2)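 Run by the NCI Developmental Therapeutics Program (Division of Cancer Treatment and Diagnosis) as part of the NCI60 human tumour cell line panel. Each compound was tested in vitro at a single dose of 10 μM, and the data are reported as one-dose mean graphs across the panel.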

A549 = experiment: Antiproliferative activity against human A549/ATCC cells at 10 uM incubated for 48 hrs by sulforhodamine B assay; in short: as §1
HOP-92 = experiment: Antiproliferative activity against human HOP92 cells at 10 uM incubated for 48 hrs by sulforhodamine B assay; in short: as §1
NCI-H226 = experiment: Antiproliferative activity against human NCI-H226 cells at 10 uM incubated for 48 hrs by sulforhodamine B assay; in short: as §1
NCI-H322M = experiment: Antiproliferative activity against human NCI-H322M cells at 10 uM incubated for 48 hrs by sulforhodamine B assay; in short: as §1
NCI-H460 = experiment: Antiproliferative activity against human NCI-H460 cells at 10 uM incubated for 48 hrs by sulforhodamine B assay; in short: as §1
NCI-H522 = experiment: Antiproliferative activity against human NCI-H522 cells at 10 uM incubated for 48 hrs by sulforhodamine B assay; in short: as §1
COLO 205 = experiment: Antiproliferative activity against human COLO205 cells at 10 uM incubated for 48 hrs by sulforhodamine B assay; in short: as §1
HCC 2998 = experiment: Antiproliferative activity against human HCC2998 cells at 10 uM incubated for 48 hrs by sulforhodamine B assay; in short: as §1
HCT-15 = experiment: Antiproliferative activity against human HCT15 cells at 10 uM incubated for 48 hrs by sulforhodamine B assay; in short: as §1
HT-29 = experiment: Antiproliferative activity against human HT-29 cells at 10 uM incubated for 48 hrs by sulforhodamine B assay; in short: as §1
KM12 = experiment: Antiproliferative activity against human KM12 cells at 10 uM incubated for 48 hrs by sulforhodamine B assay; in short: as §1
SF-268 = experiment: Antiproliferative activity against human SF268 cells at 10 uM incubated for 48 hrs by sulforhodamine B assay; in short: as §1
SF-295 = experiment: Antiproliferative activity against human SF295 cells at 10 uM incubated for 48 hrs by sulforhodamine B assay; in short: as §1
SF-539 = experiment: Antiproliferative activity against human SF539 cells at 10 uM incubated for 48 hrs by sulforhodamine B assay; in short: as §1
SNB-19 = experiment: Antiproliferative activity against human SNB19 cells at 10 uM incubated for 48 hrs by sulforhodamine B assay; in short: as §1
SNB-75 = experiment: Antiproliferative activity against human SNB75 cells at 10 uM incubated for 48 hrs by sulforhodamine B assay; in short: as §2
LOX IMVI = experiment: Antiproliferative activity against human LOXIMVI cells at 10 uM incubated for 48 hrs by sulforhodamine B assay; in short: as §1
Malme-3M = experiment: Antiproliferative activity against human MALME-3M cells at 10 uM incubated for 48 hrs by sulforhodamine B assay; in short: as §1
M14 = experiment: Antiproliferative activity against human M14 cells at 10 uM incubated for 48 hrs by sulforhodamine B assay; in short: as §1
MDA-MB-435 = experiment: Antiproliferative activity against human MDA-MB-435 cells at 10 uM incubated for 48 hrs by sulforhodamine B assay; in short: as §1
SK-MEL-28 = experiment: Antiproliferative activity against human SK-MEL-28 cells at 10 uM incubated for 48 hrs by sulforhodamine B assay; in short: as §1
SK-MEL-5 = experiment: Antiproliferative activity against human SK-MEL-5 cells at 10 uM incubated for 48 hrs by sulforhodamine B assay; in short: as §1
UACC-257 = experiment: Antiproliferative activity against human UACC257 cells at 10 uM incubated for 48 hrs by sulforhodamine B assay; in short: as §2
UACC-62 = experiment: Antiproliferative activity against human UACC62 cells at 10 uM incubated for 48 hrs by sulforhodamine B assay; in short: as §2
IGROV-1 = experiment: Antiproliferative activity against human IGROV1 cells at 10 uM incubated for 48 hrs by sulforhodamine B assay; in short: as §1
OVCAR-3 = experiment: Antiproliferative activity against human OVCAR3 cells at 10 uM incubated for 48 hrs by sulforhodamine B assay; in short: as §1
OVCAR-8 = experiment: Antiproliferative activity against human OVCAR8 cells at 10 uM incubated for 48 hrs by sulforhodamine B assay; in short: as §1
SK-OV-3 = experiment: Antiproliferative activity against human SKOV3 cells at 10 uM incubated for 48 hrs by sulforhodamine B assay; in short: as §1
A498 = experiment: Antiproliferative activity against human A498 cells at 10 uM incubated for 48 hrs by sulforhodamine B assay; in short: as §1
CAKI-1 = experiment: Antiproliferative activity against human Caki1 cells at 10 uM incubated for 48 hrs by sulforhodamine B assay; in short: as §1
RXF 393 = experiment: Antiproliferative activity against human RXF393 cells at 10 uM incubated for 48 hrs by sulforhodamine B assay; in short: as §1
UO-31 = experiment: Antiproliferative activity against human UO31 cells at 10 uM incubated for 48 hrs by sulforhodamine B assay; in short: as §2
PC-3 = experiment: Antiproliferative activity against human PC3 cells at 10 uM incubated for 48 hrs by sulforhodamine B assay; in short: as §1
DU-145 = experiment: Antiproliferative activity against human DU145 cells at 10 uM incubated for 48 hrs by sulforhodamine B assay; in short: as §1
Hs-578T = experiment: Antiproliferative activity against human Hs 578T cells at 10 uM incubated for 48 hrs by sulforhodamine B assay; in short: as §1
BT-549 = experiment: Antiproliferative activity against human BT549 cells at 10 uM incubated for 48 hrs by sulforhodamine B assay; in short: as §1
T47D = experiment: Antiproliferative activity against human T47D cells at 10 uM incubated for 48 hrs by sulforhodamine B assay; in short: as §2
MDA-MB-468 = experiment: Antiproliferative activity against human MDA-MB-468 cells at 10 uM incubated for 48 hrs by sulforhodamine B assay; in short: as §1

Measured: Activity

O=C1C[C@H]2O[C@H]([C@@H](O)c3ccccc3)[C@H](O)[C@H]2O1
active: all assays above

Reference: ChEMBL document CHEMBL4118033, “Total Synthesis, Configuration Assignment, and Cytotoxic Activity Evaluation of Protulactone A” (J Nat Prod, 2017)
